Activity calls are given as the source filed them. The calls are words filed in the database; no cut-off is given here.
Columns and labels:
HT-29 = assay: Antiproliferative activity against human HT-29 cells assessed as growth inhibition after 48 hrs by XTT assay; type: functional, cell-based
HCT-15 = assay: Antiproliferative activity against human HCT15 cells assessed as growth inhibition after 48 hrs by XTT assay; type: functional, cell-based
[1] = Antiproliferative activity against human NCI60 cells assessed as growth inhibition after 48 hrs by XTT assay; type: functional; conditions: NCI60, 48 h
HCT-116 = assay: Antiproliferative activity against human HCT116 cells assessed as growth inhibition after 48 hrs by XTT assay; type: functional, cell-based
SW-620 = assay: Antiproliferative activity against human SW620 cells assessed as growth inhibition after 48 hrs by XTT assay; type: functional, cell-based
HCC 2998 = assay: Antiproliferative activity against human HCC2998 cells assessed as growth inhibition after 48 hrs by XTT assay; type: functional, cell-based
COLO 205 = assay: Antiproliferative activity against human COLO205 cells assessed as growth inhibition after 48 hrs by XTT assay; type: functional, cell-based
In short: (§1)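 Cells were seeded into 384-well plates (COLO205 at […] cells/well, KM12 at 2.5×10^5 cells/well) and preincubated for 24 h. DMSO samples were diluted 1:25 in medium, then given five 2:1 serial dilutions and tested in duplicate (0.4% final DMSO). Exposure was 48 h at 37 °C. XTT was then added, and formazan was read after 4 h at 450 nm against a 650 nm reference.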

KM12 = assay: Antiproliferative activity against human KM12 cells assessed as growth inhibition after 48 hrs by XTT assay; type: functional, cell-based; in short: as §1

| SMILES | growth inhibition (GI) (HT-29) | growth inhibition (GI) (HCT-15) | GI50 [1] [µM] | growth inhibition (GI) (HCT-116) | growth inhibition (GI) (SW-620) | growth inhibition (GI) (HCC 2998) | growth inhibition (GI) (COLO 205) | growth inhibition (GI) (KM12) |
| --- | --- | --- | --- | --- | --- | --- | --- | --- |
| CC(=O)O[C@H]1[C@H](N)CC[C@]2(C)[C@H]3CC[C@]4(C)[C@@H]([C@H](C)CC5NCCC5=C(C)C)CC[C@H]4C3=CC[C@@H]12 (stereo partly drawn) | Active | Active | 2.4 | Active | Active | Active | Active | Active |
| CC(C)C1CCN(C)C1C[C@@H](C)[C@H]1CC[C@H]2C3=CC[C@H]4[C@H](N)C=CC[C@]4(C)[C@H]3CC[C@]12C (stereo partly drawn) | Active | Active |  | Active | Active | Active | Active | Active |
| CC(C)=C1CCNC1C[C@@H](C)[C@H]1CC[C@H]2C3=CC[C@H]4C[C@H](N)CC[C@]4(C)[C@H]3CC[C@]12C (stereo partly drawn) | Active | Active | 11.5 | Active | Active | Active | Active | Active |

— ChEMBL document CHEMBL3351691, “Steroidal alkaloids from the marine sponge Corticium niger that inhibit growth of human colon carcinoma cells” (2014)
